Assay results: ChEMBL document CHEMBL4043303, “Development of Novel Melanocortin Receptor Agonists Based on the Cyclic Peptide Framework of Sunflower Trypsin Inhibitor-1” (J Med Chem, 2018)
Where a SMILES comes first, the peptide text is derived from it. Bridges are numbered along the chain shown (N, C = ends). [ ]: non-standard residue; d: D form. NMeW = CN[C@@H](Cc1c[nH]c2ccccc12)C(=O)O

Experiments:
[1] = biological target: T1, Melanocyte-stimulating hormone receptor (Homo sapiens, UniProt Q01726); test: Agonist activity at human MC1R expressed in low doxycyclin-treated HEK293 cell membranes assessed as increase in cAMP production after 45 mins by HTRF method; type: functional, cell-based
T1 sequence (Q01726 whole entry, looked up): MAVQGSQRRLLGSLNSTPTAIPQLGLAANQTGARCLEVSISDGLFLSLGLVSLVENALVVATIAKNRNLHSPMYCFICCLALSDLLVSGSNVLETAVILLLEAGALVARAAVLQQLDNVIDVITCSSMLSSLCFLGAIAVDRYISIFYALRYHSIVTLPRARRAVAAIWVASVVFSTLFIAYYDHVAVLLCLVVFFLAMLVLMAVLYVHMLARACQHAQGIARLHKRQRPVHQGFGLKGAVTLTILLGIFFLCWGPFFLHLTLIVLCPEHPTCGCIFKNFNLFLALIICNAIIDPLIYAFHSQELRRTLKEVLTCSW

Melanocortin receptor 4 [2] = biological target: T2, Melanocortin receptor 4 (Homo sapiens, UniProt P32245); test: Agonist activity at human MC4R expressed in low doxycyclin-treated HEK293 cell membranes assessed as increase in cAMP production after 45 mins by HTRF method; type: functional, cell-based
T2 sequence (P32245 whole entry): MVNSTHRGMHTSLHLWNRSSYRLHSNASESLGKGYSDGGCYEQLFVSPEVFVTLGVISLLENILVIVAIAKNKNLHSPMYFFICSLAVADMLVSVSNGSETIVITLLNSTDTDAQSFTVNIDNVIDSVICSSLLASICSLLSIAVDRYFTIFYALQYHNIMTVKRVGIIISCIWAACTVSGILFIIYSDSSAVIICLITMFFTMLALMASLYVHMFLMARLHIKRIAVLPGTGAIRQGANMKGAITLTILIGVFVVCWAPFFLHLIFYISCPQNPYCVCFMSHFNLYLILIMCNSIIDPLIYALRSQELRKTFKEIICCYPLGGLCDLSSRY
Procedure, shortened: (§1)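 T-REx-293 cells stably expressing doxycycline-inducible human MC1R, MC3R or MC4R; expression induced 24 h with 0.1 ng/mL (low) or 10 ng/mL (high, MC4R only) doxycycline. 1000 cells/well in HBSS, 20 mM HEPES pH 7.4, 0.1% BSA, 1 mM IBMX; stimulated at 37 °C. Time-resolved FRET cAMP read-out normalized to NDP-α-MSH maximum.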

[3] = Solubility of the compound in water at 1 mM; type: physicochemical; settings: buffer, 1000 µM
Melanocortin receptor 3 [4] = biological target: T3, Melanocortin receptor 3 (Homo sapiens, UniProt P41968); test: Agonist activity at human MC3R expressed in low doxycyclin-treated HEK293 cell membranes assessed as increase in cAMP production after 45 mins by HTRF method; type: functional, cell-based; design: concentration or dose not given beside the values; procedure, shortened: as §1
T3 sequence (P41968 whole entry, the tested form may be a part): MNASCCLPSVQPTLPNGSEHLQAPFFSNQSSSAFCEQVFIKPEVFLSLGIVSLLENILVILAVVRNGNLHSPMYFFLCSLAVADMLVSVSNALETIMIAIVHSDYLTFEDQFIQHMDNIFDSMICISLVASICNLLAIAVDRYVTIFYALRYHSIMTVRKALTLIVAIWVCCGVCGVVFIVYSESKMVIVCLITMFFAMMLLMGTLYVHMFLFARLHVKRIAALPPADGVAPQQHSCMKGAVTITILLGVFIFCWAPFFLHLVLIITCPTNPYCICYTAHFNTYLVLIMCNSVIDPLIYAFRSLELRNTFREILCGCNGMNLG

[5] = biological target: T1, Melanocyte-stimulating hormone receptor; test: Displacement of [125I]-NDP-alpha-MSH from human MC1R LBD expressed in HEK293 cell membranes incubated for 16 to 23 hrs in dark by scintillation proximity assay; design: concentration or dose not given beside the values; settings: concentration not given here
Melanocortin receptor 3 [6] = biological target: T3, Melanocortin receptor 3; test: Displacement of [125I]-NDP-alpha-MSH from human MC3R LBD expressed in HEK293 cell membranes incubated for 16 to 23 hrs in dark by scintillation proximity assay; design: concentration or dose not given beside the values; settings: concentration not given here
Melanocortin receptor 5 = Melanocortin receptor 5 (Homo sapiens, UniProt P33032); test: Displacement of [125I]-NDP-alpha-MSH from human MC5R LBD expressed in HEK293 cell membranes incubated for 16 to 23 hrs in dark by scintillation proximity assay; design: concentration or dose not given beside the values; settings: concentration not given here
Sequence of Melanocortin receptor 5 (P33032 whole entry, the tested form may be a part): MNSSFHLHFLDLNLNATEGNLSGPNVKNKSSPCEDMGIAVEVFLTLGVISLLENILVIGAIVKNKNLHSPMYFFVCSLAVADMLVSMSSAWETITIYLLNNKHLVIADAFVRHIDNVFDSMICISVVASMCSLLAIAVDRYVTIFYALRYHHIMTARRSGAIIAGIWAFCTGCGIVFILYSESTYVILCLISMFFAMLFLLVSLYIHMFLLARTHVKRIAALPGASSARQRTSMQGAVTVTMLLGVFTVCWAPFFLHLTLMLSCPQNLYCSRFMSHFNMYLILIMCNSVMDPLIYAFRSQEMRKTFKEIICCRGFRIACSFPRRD

Melanocortin receptor 4 [7] = biological target: T2, Melanocortin receptor 4; test: Displacement of [125I]-NDP-alpha-MSH from human MC4R LBD expressed in HEK293 cell membranes incubated for 16 to 23 hrs in dark by scintillation proximity assay; design: concentration or dose not given beside the values; settings: concentration not given here
Melanocortin receptor 4 [8] = biological target: T2, Melanocortin receptor 4; test: Agonist activity at human MC4R expressed in high doxycyclin-treated HEK293 cell membranes assessed as increase in cAMP production after 15 mins by HTRF method; type: functional, cell-based; procedure, shortened: as §1

CC[C@H](C)[C@@H]1NC(=O)[C@@H]2CCCN2C(=O)[C@H](Cc2c[nH]c3ccccc23)NC(=O)[C@H](CCCNC(=N)N)N(C)C(=O)[C@@H](Cc2ccccc2)NC(=O)[C@H](Cc2cnc[nH]2)N(C)C(=O)[C@H]([C@@H](C)O)NC(=O)[C@@H]2CSSC[C@H](NC1=O)C(=O)N[C@@H](Cc1ccccc1)C(=O)N1CCC[C@H]1C(=O)N[C@@H](CC(=O)O)C(=O)NCC(=O)N[C@@H](CCCNC(=N)N)C(=O)N2
Activity [1]: 100%
Activity (Melanocortin receptor 4 [2]): 100%
solubility [3]: Soluble
Activity (Melanocortin receptor 3 [4]): 100%
inhibition [5]: 100%
inhibition (Melanocortin receptor 3 [6]): 100%
inhibition (Melanocortin receptor 5): 100%
inhibition (Melanocortin receptor 4 [7]): 100%
Activity (Melanocortin receptor 4 [8]): 100%

CC[C@H](C)[C@@H]1NC(=O)[C@@H]2CCCN2C(=O)[C@@H]2CCCN2C(=O)[C@H]([C@@H](C)CC)NC(=O)[C@H](CO)NC(=O)[C@H](C)NC(=O)[C@H]([C@@H](C)O)NC(=O)[C@@H]2CSSC[C@H](NC1=O)C(=O)N[C@@H](Cc1cnc[nH]1)C(=O)N[C@H](Cc1ccccc1)C(=O)N(C)[C@@H](CCCNC(=N)N)C(=O)N[C@@H](Cc1c[nH]c3ccccc13)C(=O)N[C@@H](CCCNC(=N)N)C(=O)N2
solubility [3]: Soluble

CC[C@H](C)[C@@H]1NC(=O)[C@@H]2CCCN2C(=O)[C@@H]2CCCN2C(=O)[C@H]([C@@H](C)CC)NC(=O)[C@H](CO)NC(=O)[C@H](C)NC(=O)[C@H]([C@@H](C)O)NC(=O)[C@@H]2CSSC[C@H](NC1=O)C(=O)N[C@@H](Cc1cnc[nH]1)C(=O)N[C@H](Cc1ccccc1)C(=O)N[C@@H](CCCNC(=N)N)C(=O)N(C)[C@@H](Cc1c[nH]c3ccccc13)C(=O)N[C@@H](CCCNC(=N)N)C(=O)N2
solubility [3]: Soluble

CC[C@H](C)[C@@H]1NC(=O)[C@@H]2CCCN2C(=O)[C@@H]2CCCN2C(=O)[C@H]([C@@H](C)CC)NC(=O)[C@H](CO)NC(=O)[C@H](C)NC(=O)[C@H]([C@H](C)O)NC(=O)[C@@H]2CSSC[C@H](NC1=O)C(=O)N[C@@H](Cc1cnc[nH]1)C(=O)N[C@H](Cc1ccccc1)C(=O)N[C@@H](CCCNC(=N)N)C(=O)N(C)[C@@H](Cc1c[nH]c3ccccc13)C(=O)N[C@@H](CCCNC(=N)N)C(=O)N2
Activity [1]: 100%
Activity (Melanocortin receptor 4 [2]): 100%
Activity (Melanocortin receptor 3 [4]): 100%
inhibition [5]: 100%
inhibition (Melanocortin receptor 3 [6]): 100%
inhibition (Melanocortin receptor 5): 100%
inhibition (Melanocortin receptor 4 [7]): 100%
Activity (Melanocortin receptor 4 [8]): 100%

CC[C@H](C)[C@@H]1NC(=O)[C@@H]2CCCN2C(=O)[C@@H]2CCCN2C(=O)[C@H]([C@@H](C)CC)NC(=O)[C@H](CO)NC(=O)[C@H](C)NC(=O)[C@H]([C@H](C)O)NC(=O)[C@@H]2CSSC[C@H](NC1=O)C(=O)N(C)[C@@H](Cc1cnc[nH]1)C(=O)N[C@H](Cc1ccccc1)C(=O)N(C)[C@@H](CCCNC(=N)N)C(=O)N[C@@H](Cc1c[nH]c3ccccc13)C(=O)N[C@@H](CCCNC(=N)N)C(=O)N2
Activity [1]: 100%
Activity (Melanocortin receptor 4 [2]): 100%
Activity (Melanocortin receptor 3 [4]): 100%
inhibition [5]: 100%
inhibition (Melanocortin receptor 3 [6]): 100%
inhibition (Melanocortin receptor 5): 100%
inhibition (Melanocortin receptor 4 [7]): 100%
Activity (Melanocortin receptor 4 [8]): 100%

CC[C@H](C)[C@@H]1NC(=O)[C@@H]2CCCN2C(=O)[C@@H]2CCCN2C(=O)[C@H]([C@@H](C)CC)NC(=O)[C@H](CO)NC(=O)[C@H](C)NC(=O)[C@H]([C@@H](C)O)NC(=O)[C@@H]2CSSC[C@H](NC1=O)C(=O)N[C@@H](Cc1cnc[nH]1)C(=O)N[C@H](Cc1ccccc1)C(=O)N[C@@H](CCCNC(=N)N)C(=O)N[C@@H](Cc1c[nH]c3ccccc13)C(=O)N[C@@H](CCCNC(=N)N)C(=O)N2
solubility [3]: Soluble

CC[C@H](C)[C@@H]1NC(=O)[C@@H]2CCCN2C(=O)[C@H](Cc2c[nH]c3ccccc23)N(C)C(=O)[C@H](CCCNC(=N)N)NC(=O)[C@@H](Cc2ccccc2)NC(=O)[C@H](Cc2cnc[nH]2)NC(=O)[C@H]([C@@H](C)O)NC(=O)[C@@H]2CSSC[C@H](NC1=O)C(=O)N[C@@H](Cc1ccccc1)C(=O)N1CCC[C@H]1C(=O)N[C@@H](CC(=O)O)C(=O)NCC(=O)N[C@@H](CCCNC(=N)N)C(=O)N2 (cyclo(CFPDGRCTH[dF]R[NMeW]PI); disulfide 1-7)
Activity [1]: 100%
Activity (Melanocortin receptor 4 [2]): 100%
solubility [3]: Soluble
Activity (Melanocortin receptor 3 [4]): 100%
inhibition [5]: 100%
inhibition (Melanocortin receptor 3 [6]): 100%
inhibition (Melanocortin receptor 5): 100%
inhibition (Melanocortin receptor 4 [7]): 100%
Activity (Melanocortin receptor 4 [8]): 100%

CC[C@H](C)[C@@H]1NC(=O)[C@@H]2CCCN2C(=O)[C@@H]2CCCN2C(=O)[C@H]([C@@H](C)CC)NC(=O)[C@H](CO)NC(=O)[C@H](C)NC(=O)[C@H]([C@H](C)O)NC(=O)[C@@H]2CSSC[C@H](NC1=O)C(=O)N(C)[C@@H](Cc1cnc[nH]1)C(=O)N[C@H](Cc1ccccc1)C(=O)N[C@@H](CCCNC(=N)N)C(=O)N(C)[C@@H](Cc1c[nH]c3ccccc13)C(=O)N[C@@H](CCCNC(=N)N)C(=O)N2
Activity [1]: 100%
Activity (Melanocortin receptor 4 [2]): 100%
Activity (Melanocortin receptor 3 [4]): 100%
inhibition [5]: 100%
inhibition (Melanocortin receptor 3 [6]): 100%
inhibition (Melanocortin receptor 5): 100%
inhibition (Melanocortin receptor 4 [7]): 100%
Activity (Melanocortin receptor 4 [8]): 100%

CC[C@H](C)[C@@H]1NC(=O)[C@@H]2CCCN2C(=O)[C@@H]2CCCN2C(=O)[C@H]([C@@H](C)CC)NC(=O)[C@H](CO)NC(=O)[C@H](C)NC(=O)[C@H]([C@@H](C)O)NC(=O)[C@@H]2CSSC[C@H](NC1=O)C(=O)N(C)[C@@H](Cc1cnc[nH]1)C(=O)N[C@H](Cc1ccccc1)C(=O)N(C)[C@@H](CCCNC(=N)N)C(=O)N[C@@H](Cc1c[nH]c3ccccc13)C(=O)N[C@@H](CCCNC(=N)N)C(=O)N2
solubility [3]: Soluble

CC[C@H](C)[C@@H]1NC(=O)[C@@H]2CCCN2C(=O)[C@@H]2CCCN2C(=O)[C@H]([C@@H](C)CC)NC(=O)[C@H](CO)NC(=O)[C@H](C)NC(=O)[C@H]([C@@H](C)O)NC(=O)[C@@H]2CSSC[C@H](NC1=O)C(=O)N(C)[C@@H](Cc1cnc[nH]1)C(=O)N[C@H](Cc1ccccc1)C(=O)N[C@@H](CCCNC(=N)N)C(=O)N(C)[C@@H](Cc1c[nH]c3ccccc13)C(=O)N[C@@H](CCCNC(=N)N)C(=O)N2
solubility [3]: Soluble

CC[C@H](C)[C@@H]1NC(=O)[C@@H]2CCCN2C(=O)[C@@H]2CCCN2C(=O)[C@H]([C@@H](C)CC)NC(=O)[C@H](CO)NC(=O)[C@H](C)NC(=O)[C@H]([C@H](C)O)NC(=O)[C@@H]2CSSC[C@H](NC1=O)C(=O)N(C)[C@@H](Cc1cnc[nH]1)C(=O)N[C@H](Cc1ccccc1)C(=O)N[C@@H](CCCNC(=N)N)C(=O)N[C@@H](Cc1c[nH]c3ccccc13)C(=O)N[C@@H](CCCNC(=N)N)C(=O)N2
Activity [1]: 100%
Activity (Melanocortin receptor 4 [2]): 100%
Activity (Melanocortin receptor 3 [4]): 100%
inhibition [5]: 100%
inhibition (Melanocortin receptor 3 [6]): 100%
inhibition (Melanocortin receptor 5): 100%
inhibition (Melanocortin receptor 4 [7]): 100%
Activity (Melanocortin receptor 4 [8]): 100%

CC[C@H](C)[C@@H]1NC(=O)[C@@H]2CCCN2C(=O)[C@@H]2CCCN2C(=O)[C@H]([C@@H](C)CC)NC(=O)[C@H](CO)NC(=O)[C@H](C)NC(=O)[C@H]([C@@H](C)O)NC(=O)[C@@H]2CSSC[C@H](NC1=O)C(=O)N(C)[C@@H](Cc1cnc[nH]1)C(=O)N[C@H](Cc1ccccc1)C(=O)N[C@@H](CCCNC(=N)N)C(=O)N[C@@H](Cc1c[nH]c3ccccc13)C(=O)N[C@@H](CCCNC(=N)N)C(=O)N2
solubility [3]: Soluble

CC[C@H](C)[C@@H]1NC(=O)[C@@H]2CCCN2C(=O)[C@@H]2CCCN2C(=O)[C@H]([C@@H](C)CC)NC(=O)[C@H](CO)NC(=O)[C@H](C)NC(=O)[C@H]([C@H](C)O)NC(=O)[C@@H]2CSSC[C@H](NC1=O)C(=O)N(C)[C@@H](Cc1cnc[nH]1)C(=O)N[C@H](Cc1ccccc1)C(=O)N(C)[C@@H](CCCNC(=N)N)C(=O)N(C)[C@@H](Cc1c[nH]c3ccccc13)C(=O)N[C@@H](CCCNC(=N)N)C(=O)N2
Activity [1]: 100%
Activity (Melanocortin receptor 4 [2]): 100%
Activity (Melanocortin receptor 3 [4]): 100%
inhibition [5]: 100%
inhibition (Melanocortin receptor 3 [6]): 100%
inhibition (Melanocortin receptor 5): 100%
inhibition (Melanocortin receptor 4 [7]): 100%
Activity (Melanocortin receptor 4 [8]): 100%

CC[C@H](C)[C@@H]1NC(=O)[C@@H]2CCCN2C(=O)[C@@H]2CCCN2C(=O)[C@H]([C@@H](C)CC)NC(=O)[C@H](CO)NC(=O)[C@H](C)NC(=O)[C@H]([C@@H](C)O)NC(=O)[C@@H]2CSSC[C@H](NC1=O)C(=O)N[C@@H](Cc1c[nH]cn1)C(=O)N[C@H](Cc1ccccc1)C(=O)N(C)[C@@H](CCCNC(=N)N)C(=O)N(C)[C@@H](Cc1c[nH]c3ccccc13)C(=O)N[C@@H](CCCNC(=N)N)C(=O)N2
solubility [3]: Soluble

CC[C@H](C)[C@@H]1NC(=O)[C@@H]2CCCN2C(=O)[C@@H]2CCCN2C(=O)[C@H]([C@@H](C)CC)NC(=O)[C@H](CO)NC(=O)[C@H](C)NC(=O)[C@H]([C@@H](C)O)NC(=O)[C@@H]2CSSC[C@H](NC1=O)C(=O)N(C)[C@@H](Cc1cnc[nH]1)C(=O)N[C@H](Cc1ccccc1)C(=O)N(C)[C@@H](CCCNC(=N)N)C(=O)N(C)[C@@H](Cc1c[nH]c3ccccc13)C(=O)N[C@@H](CCCNC(=N)N)C(=O)N2
solubility [3]: Soluble
